Assay results taken from ChEMBL document CHEMBL1125611, “Synthesis and biological evaluation of a series of 1,1-dichloro-2,2,3-triarylcyclopropanes as pure antiestrogens” (1991).

Key:
[1] = organism: Mus musculus; experiment: Ability to antagonize uterine weight gain in immature mice, at a dose of 150 ug; Activity is expressed as anti-uterotrophic % reduction; format: functional; parameters: scale not given: the % may be the effect or the level left
Summary of the method: (§1)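 Immature (17-19 days, 8-10 g) female Swiss-Webster mice, groups of six. Daily sc injections in the nape for 3 consecutive days. Estradiol in sesame oil (0.1 µg/mL, 0.1 mL; total 0.03 µg) plus 0.05 mL test compound in isopropyl myristate, given at separate sites. Vehicle and estradiol-only controls. Uteri cleaned, blotted and weighed 24 h after the last dose. % reduction of the estradiol-induced weight gain.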

[2] = organism: Mus musculus; experiment: Ability to antagonize uterine weight gain in immature mice, at a dose of 750 ug; Activity is expressed as anti-uterotrophic % reduction; format: functional; parameters: scale not given: the % may be the effect or the level left; summary of the method: as §1
[3] = organism: Mus musculus; experiment: Ability to antagonize uterine weight gain in immature mice, at a dose of 30 ug; Activity is expressed as anti-uterotrophic % reduction; format: functional; parameters: scale not given: the % may be the effect or the level left; summary of the method: as §1
[4] = target: Estrogen receptor (Homo sapiens) (UniProt Q92731+P03372); experiment: Antiproliferative activity against estrogen receptor positive MCF-7 human breast cancer cell line at 10e-9 M; format: functional, cell-based; conditions: MCF7
Summary of the method: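 MCF-7 cells in phenol-red-free RPMI 1640 with 5% calf serum, 2 mM L-glutamine and antibiotics, 37 °C, 5% CO2. Plated at 7.5 × 10⁴ cells/well, then allowed to attach for 2 days. Compound in 11:9 PEG 400–EtOH (final vehicle 0.1%) added on alternate days. Viable cells counted on day 4 by trypan blue exclusion, triplicate. % inhibition versus vehicle control.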

[5] = target: Estrogen receptor (Rattus norvegicus) (UniProt P06211+Q62986); experiment: Relative binding affinity for estrogen receptor in rat uterine cytosol by displacement of [3H]-estradiol; conditions: Uterus
Summary of the method: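 Uterine cytosol from immature Sprague-Dawley rats (17-19 days) primed with estradiol (0.53 µg sc daily ×3). Competitive displacement of [3H]estradiol, with free ligand removed by dextran-coated charcoal. Parallel incubations with 4 × 10⁻⁶ diethylstilbestrol define nonspecific binding, which is subtracted. RBA relative to estradiol = 100%, by Bliss method, duplicates.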

[6] = target: T1, Estrogen receptor (Mus musculus) (UniProt O08537+P19785); experiment: Antagonism of estradiol induced uterine weight gain in immature mice at 30 ug.; format: functional; parameters: scale not given: the % may be the effect or the level left; summary of the method: as §1
T1 sequence (O08537 whole entry, looked up): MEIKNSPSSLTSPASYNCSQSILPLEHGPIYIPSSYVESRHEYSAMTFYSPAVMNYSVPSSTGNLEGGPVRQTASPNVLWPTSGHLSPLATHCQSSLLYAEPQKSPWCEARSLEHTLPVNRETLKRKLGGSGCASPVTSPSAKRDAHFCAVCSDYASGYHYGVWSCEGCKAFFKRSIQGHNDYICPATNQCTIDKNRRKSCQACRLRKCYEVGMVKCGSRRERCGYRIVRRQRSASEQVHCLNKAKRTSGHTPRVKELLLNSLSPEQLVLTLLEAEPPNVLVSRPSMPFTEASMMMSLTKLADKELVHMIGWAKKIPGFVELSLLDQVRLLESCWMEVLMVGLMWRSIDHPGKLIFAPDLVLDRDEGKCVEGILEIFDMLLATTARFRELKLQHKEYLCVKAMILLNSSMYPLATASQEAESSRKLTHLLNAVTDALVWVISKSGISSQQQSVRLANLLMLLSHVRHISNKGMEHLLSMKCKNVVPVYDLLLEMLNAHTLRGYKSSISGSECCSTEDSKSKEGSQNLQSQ
T1 sequence (P19785 whole entry, looked up): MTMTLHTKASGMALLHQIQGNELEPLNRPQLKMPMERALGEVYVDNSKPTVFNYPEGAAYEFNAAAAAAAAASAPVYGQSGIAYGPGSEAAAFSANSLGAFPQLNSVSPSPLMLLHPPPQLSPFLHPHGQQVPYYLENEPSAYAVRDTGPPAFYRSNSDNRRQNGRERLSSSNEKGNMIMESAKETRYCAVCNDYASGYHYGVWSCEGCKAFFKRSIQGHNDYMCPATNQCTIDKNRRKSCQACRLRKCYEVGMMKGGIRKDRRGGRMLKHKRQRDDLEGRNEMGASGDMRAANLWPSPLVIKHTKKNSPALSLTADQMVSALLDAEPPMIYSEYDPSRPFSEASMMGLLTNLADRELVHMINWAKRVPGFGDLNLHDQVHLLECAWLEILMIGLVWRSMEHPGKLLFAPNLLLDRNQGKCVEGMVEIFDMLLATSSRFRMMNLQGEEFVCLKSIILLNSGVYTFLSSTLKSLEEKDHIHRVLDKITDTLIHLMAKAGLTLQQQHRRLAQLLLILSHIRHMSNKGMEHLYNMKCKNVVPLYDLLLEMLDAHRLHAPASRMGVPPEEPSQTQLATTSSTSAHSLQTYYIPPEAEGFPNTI

[7] = target: T1, Estrogen receptor (Mus musculus); experiment: Antagonism of estradiol induced uterine weight gain in immature mice at 10 ug; Activity is expressed as anti-uterotrophic % reduction; format: functional; parameters: scale not given: the % may be the effect or the level left; summary of the method: as §1
[8] = target: T1, Estrogen receptor (Mus musculus); experiment: Antagonism of estradiol induced uterine weight gain in immature mice at 4 ug; Activity is expressed as anti-uterotrophic % reduction; format: functional; parameters: scale not given: the % may be the effect or the level left; summary of the method: as §1
[9] = target: T1, Estrogen receptor (Mus musculus); experiment: Antagonism of estradiol induced uterine weight gain in immature mice at 750 ug; Activity is expressed as anti-uterotrophic % reduction; format: functional; parameters: scale not given: the % may be the effect or the level left; summary of the method: as §1
[10] = target: T1, Estrogen receptor (Mus musculus); experiment: Antagonism of estradiol induced uterine weight gain in immature mice at 800 ug; Activity is expressed as anti-uterotrophic % reduction; format: functional; parameters: scale not given: the % may be the effect or the level left; summary of the method: as §1
[11] = target: T1, Estrogen receptor (Mus musculus); experiment: Antagonism of estradiol induced uterine weight gain in immature mice at 200 ug; Activity is expressed as anti-uterotrophic % reduction; format: functional; parameters: scale not given: the % may be the effect or the level left; summary of the method: as §1
[12] = target: T1, Estrogen receptor (Mus musculus); experiment: Antagonism of estradiol induced uterine weight gain in immature mice at 400 ug; Activity is expressed as anti-uterotrophic % reduction; format: functional; parameters: scale not given: the % may be the effect or the level left; summary of the method: as §1
[13] = target: T1, Estrogen receptor (Mus musculus); experiment: Antagonism of estradiol induced uterine weight gain in immature mice at 150 ug.(p<0.01); format: functional; parameters: scale not given: the % may be the effect or the level left; summary of the method: as §1

| Compound | Activity [1] [%] | Activity [2] [%] | Activity [3] [%] | also measured |
| --- | --- | --- | --- | --- |
| COc1ccc(C2C(Cl)=C(c3ccc(OCc4ccccc4)cc3)c3ccc(OC)cc32)cc1 (configuration not stated) | 4 | 0 | 14 |  |
| COc1ccc(C2(c3ccccc3)C(c3ccccc3)C2(Cl)Cl)cc1 (configuration not stated) | 49 | 33 | 22 | inhibition [4]: 6.1% |
| ClC1(Cl)C(c2ccccc2)C1(c1ccccc1)c1ccccc1 (configuration not stated) | 3 | 13 | 11 | RBA [5]: 0.1% |
| Oc1ccc(C2(c3ccccc3)C(c3ccccc3)C2(Cl)Cl)cc1 (configuration not stated) | 12 | 25 | 23 |  |
| COc1ccc(C2C(Cl)=C(c3ccc(O)cc3)c3ccc(OC)cc32)cc1 (configuration not stated) | 14 | 12 | 3 |  |
| COc1ccc(C2(c3ccc(O)cc3)C(c3ccccc3)C2(Cl)Cl)cc1 (stereo in doubt; 6c) | 18 | 22 | 28 |  |
| COc1ccc(C2C(Cl)(Cl)C2(c2ccc(OC)cc2)c2ccc(OCc3ccccc3)cc2)cc1 (configuration not stated) | 49 | 2 |  | Activity [6]: 15%; Activity [7]: 2% |
| COc1ccc(C2(c3ccc(O)cc3)C(c3ccccc3)C2(Cl)Cl)cc1 (stereo in doubt; 6b) | -7 | 41 | 15 |  |
| COc1ccc(C2C(Cl)(Cl)C2(c2ccc(O)cc2)c2ccc(OC)cc2)cc1 (configuration not stated) | 10 | 26 | 19 |  |
| CN(C)CCOc1ccc(C2(c3ccccc3)C(c3ccccc3)C2(Cl)Cl)cc1 (configuration not stated) | 30 | 18 | 37 | Activity [8]: -6%; inhibition [4]: 12.4%; Activity [7]: 10% |
| COc1ccc(C2=C(Cl)C(c3ccc(OC)cc3)c3cc(OC)ccc32)cc1 (configuration not stated) | -6 | 28 | 27 |  |
| COc1ccc(C2(c3ccc(OCCN(C)C)cc3)C(c3ccccc3)C2(Cl)Cl)cc1 (configuration not stated) | 42 | 53 | 33 | Activity [8]: -10%; Activity [7]: 6% |
| CCN(CC)CCOc1ccc(C(O)(Cc2ccc(OC)cc2)c2ccccc2)cc1 (configuration not stated) | 30 |  | 1 | Activity [9]: 82% |
| ClC1(Cl)C(c2ccccc2)C1c1ccccc1 (configuration not stated) |  |  |  | Activity [10]: 58%; Activity [11]: 28%; Activity [12]: 42% |
| COc1ccc(C2(c3ccc(OCc4ccccc4)cc3)C(c3ccccc3)C2(Cl)Cl)cc1 (configuration not stated) |  | 22 | 37 | Activity [13]: 47%; inhibition [4]: 31.3% |
| CC/C(=C(\c1ccccc1)c1ccc(OCCN(C)C)cc1)c1ccccc1 [TAMOXIFEN] | 0 | -12 | 4 |  |
